Laboratory results published in ChEMBL document CHEMBL1132962, “1,2-Dibenzamidobenzene inhibitors of human factor Xa” (J Med Chem, 2000).

Columns and labels:
[1] = target: Coagulation factor X (Homo sapiens) (UniProt P00742); test: Apparent association constant against coagulation factor X
Summary of the method: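 Purchased human fXa, 3.2 nM final, in buffer of 0.06 M tris, 0.3 M NaCl, pH 7.4, with 1 mg/mL HSA in the enzyme diluent. Inhibitor is added in MeOH at 4–8 concentrations in triplicate, then Bz-Ile-Glu-Gly-Arg-pNA (0.3 mM stock in water) starts the reaction. Hydrolysis is read at 405 nm. Free and bound enzyme come from standard curves. Apparent Kass = [Eb]/[Ef][Io−Ib] at 20–80% inhibition.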

[2] = target: Prothrombin (Homo sapiens) (UniProt P00734); test: Apparent association constant against Coagulation factor II
Summary of the method: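 Human α-thrombin, 5.9 nM, with chromogenic substrate Bz-Phe-Val-Arg-pNA at 0.2 mM. Uses the same general protocol as the fXa assay: pNA release read at 405 nm, with inhibitors auto-diluted in triplicate. Apparent Kass = [Eb]/[Ef][Io−Ib] at concentrations giving 20–80% inhibition. Values are mean ± SD when n≥3 and the average when n=2.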

Coagulation factor X (Homo sapiens), sequence (P00742 41-179 limits assumed): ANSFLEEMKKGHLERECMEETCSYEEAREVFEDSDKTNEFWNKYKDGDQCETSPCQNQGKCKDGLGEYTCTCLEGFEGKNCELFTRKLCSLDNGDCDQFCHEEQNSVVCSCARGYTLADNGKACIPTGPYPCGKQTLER
Coagulation factor X (Homo sapiens), sequence (P00742 235-488 limits assumed): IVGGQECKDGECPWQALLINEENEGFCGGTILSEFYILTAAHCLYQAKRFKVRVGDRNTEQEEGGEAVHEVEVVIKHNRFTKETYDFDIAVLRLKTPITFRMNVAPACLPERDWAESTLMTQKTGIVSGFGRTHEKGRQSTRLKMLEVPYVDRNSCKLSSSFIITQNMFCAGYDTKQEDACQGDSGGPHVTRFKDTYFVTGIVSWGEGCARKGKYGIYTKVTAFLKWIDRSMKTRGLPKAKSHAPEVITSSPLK

| K ass [1] | K ass [2] | SMILES |
| --- | --- | --- |
| 1.19e+06 l M-1 | 40000 l M-1 | COc1ccc(C(=O)Nc2ccccc2NC(=O)c2ccc(OC(C)C)cc2)cc1 |
| 380000 l M-1 | 70000 l M-1 | CC(C)(C)c1ccc(C(=O)Nc2ccccc2NC(=O)c2ccccc2)cc1 |
| 510000 l M-1 | 0 l M-1 | CC(C)(C)c1ccc(C(=O)Nc2ccccc2NC(=O)c2ccc(F)cc2)cc1 |
| 7.31e+06 l M-1 | 50000 l M-1 | COc1ccc(C(=O)Nc2ccccc2NC(=O)c2ccc(C(C)(C)C)cc2)cc1 |
| 1.69e+07 l M-1 | 50000 l M-1 | COc1ccc(C(=O)Nc2ccccc2NC(=O)c2ccc(N(C)C)cc2)cc1 |
| 640000 l M-1 | 20000 l M-1 | COc1ccc(C(=O)Nc2ccc(O)cc2NC(=O)c2ccc(OC)cc2)cc1 |
| 520000 l M-1 | 20000 l M-1 | COc1ccc(C(=O)Nc2ccccc2NC(=O)c2ccc(OC)cc2OC)cc1 |
| 10000 l M-1 | 0 l M-1 | CCc1ccc(C(=O)Nc2ccccc2NC(=O)c2ccc(C(C)(C)C)cc2)cc1 |
| 2.92e+06 l M-1 | 50000 l M-1 | CC(C)(C)c1ccc(C(=O)Nc2ccccc2NC(=O)c2ccc(Cl)cc2)cc1 |
| 280000 l M-1 | 0 l M-1 | Cc1ccc(C(=O)Nc2ccccc2NC(=O)c2ccc(C(C)(C)C)cc2)cc1 |
| 4.91e+06 l M-1 | 80000 l M-1 | COc1ccc(C(=O)Nc2ccccc2NC(=O)c2ccc(C(C)C)cc2)cc1 |
| 450000 l M-1 | 10000 l M-1 | COc1ccc(C(=O)Nc2cccc(O)c2NC(=O)c2ccc(OC)cc2)cc1 |
| 770000 l M-1 | 10000 l M-1 | COc1ccc(C(=O)Nc2c(OC)ccc(OC)c2NC(=O)c2ccc(OC)cc2)cc1 |
| 20000 l M-1 | 0 l M-1 | COc1ccc(C(=O)Nc2ccccc2N(C)C(=O)c2ccc(OC)cc2)cc1 |
| 840000 l M-1 | 20000 l M-1 | COc1ccc(C(=O)Nc2ccccc2NC(=O)c2ccc(OC)cc2)cc1 |
| 3.99e+06 l M-1 | 80000 l M-1 | COc1ccc(C(=O)Nc2cc(C(=O)O)ccc2NC(=O)c2ccc(C(C)(C)C)cc2)cc1 |
| 0 l M-1 | 0 l M-1 | CCCCCCOc1ccc(C(=O)Nc2ccccc2NC(=O)c2ccc(OC)cc2)cc1 |
| 640000 l M-1 | 0 l M-1 | CCOc1ccc(C(=O)Nc2ccccc2NC(=O)c2ccc(OC)cc2)cc1 |
| 1.28e+07 l M-1 | 70000 l M-1 | COc1ccc(C(=O)Nc2ccc(C(=O)O)cc2NC(=O)c2ccc(C(C)(C)C)cc2)cc1 |
| 3.56e+06 l M-1 | 50000 l M-1 | COc1ccc(C(=O)Nc2cc(O)ccc2NC(=O)c2ccc(C(C)(C)C)cc2)cc1 |
| 2.35e+06 l M-1 | 20000 l M-1 | COc1ccc(C(=O)Nc2ccccc2NC(=O)c2ccc(C(C)(C)OC)cc2)cc1 |
| 820000 l M-1 | 10000 l M-1 | COc1ccc(C(=O)Nc2ccccc2NC(=O)c2ccc(OC(C)(C)C)cc2)cc1 |
| 710000 l M-1 | 30000 l M-1 | COc1ccc(C(=O)Nc2ccccc2NC(=O)c2ccc(OC)cc2Cl)cc1 |
| 10000 l M-1 | 0 l M-1 | COc1ccc(C(=O)Nc2ccccc2NC(=O)c2ccc(C(=O)C(F)(F)F)cc2)cc1 |

| K ass [1] | K ass [2] | SMILES |
| --- | --- | --- |
| 290000 l M-1 | 0 l M-1 | COc1ccc(C(=O)Nc2ccccc2NC(=O)c2ccc(Oc3ccccc3)cc2)cc1 |
| 420000 l M-1 |  | COc1ccc(C(=O)Nc2ccc(Cl)cc2NC(=O)c2ccc(OC)cc2)cc1 |
| 7.65e+06 l M-1 | 110000 l M-1 | COc1ccc(C(=O)Nc2ccc(NS(C)(=O)=O)cc2NC(=O)c2ccc(C(C)(C)C)cc2)cc1 |
| 400000 l M-1 | 0 l M-1 | CC(C)(C)c1ccc(C(=O)Nc2ccccc2NC(=O)c2cccc(F)c2)cc1 |
| 0 l M-1 | 0 l M-1 | CC(C)(C)c1ccc(C(=O)Nc2ccccc2NC(=O)c2ccc(OC(F)(F)F)cc2)cc1 |
| 1.63e+06 l M-1 | 20000 l M-1 | COc1ccc(C(=O)Nc2ccccc2NC(=O)c2ccc(SC)cc2)cc1 |
| 0 l M-1 | 0 l M-1 | COc1ccc(C(=O)N(C)c2ccccc2N(C)C(=O)c2ccc(OC)cc2)cc1 |
| 3.05e+06 l M-1 | 10000 l M-1 | C=Cc1ccc(C(=O)Nc2ccccc2NC(=O)c2ccc(C(C)(C)C)cc2)cc1 |
| 660000 l M-1 | 0 l M-1 | COc1ccc(C(=O)Nc2ccccc2NC(=O)c2ccc(S(=O)(=O)N(C)C)cc2)cc1 |
| 1.25e+06 l M-1 |  | COc1ccc(C(=O)Nc2ccc(OC)cc2NC(=O)c2ccc(OC)cc2)cc1 |
| 20000 l M-1 | 0 l M-1 | COc1cccc(C(=O)Nc2ccccc2NC(=O)c2ccc(C(C)(C)C)cc2)c1 |
| 0 l M-1 | 0 l M-1 | COc1ccc(C(=O)Nc2cccc(NC(=O)c3ccc(OC)cc3)c2)cc1 |
| 450000 l M-1 | 20000 l M-1 | COc1ccc(C(=O)Nc2ccc(C)cc2NC(=O)c2ccc(OC)cc2)cc1 |
| 320000 l M-1 | 20000 l M-1 | COc1ccc(C(=O)Nc2ccc(C(=O)O)cc2NC(=O)c2ccc(OC)cc2)cc1 |
|  | 40000 l M-1 | COc1ccc(C(=O)Nc2ccc(O)cc2NC(=O)c2ccc(C(C)(C)C)cc2)cc1 |
| 2.68e+06 l M-1 | 40000 l M-1 | CCc1ccc(C(=O)Nc2cc(O)ccc2NC(=O)c2ccc(OC)cc2)cc1 |
| 430000 l M-1 | 0 l M-1 | COc1ccc(C(=O)Nc2ccccc2NC(=O)c2ccc([S+](C)[O-])cc2)cc1 (stereo not drawn) |
| 560000 l M-1 | 0 l M-1 | C=Cc1cccc(C(=O)Nc2ccccc2NC(=O)c2ccc(C(C)(C)C)cc2)c1 |
| 1.1e+06 l M-1 | 0 l M-1 | COc1ccc(C(=O)Nc2ccccc2NC(=O)c2ccc(-c3ccccc3)cc2)cc1 |
| 530000 l M-1 | 0 l M-1 | COc1ccc(C(=O)Nc2ccccc2NC(=O)c2ccc(S(C)(=O)=O)cc2)cc1 |
| 2.55e+07 l M-1 | 50000 l M-1 | COc1ccc(C(=O)Nc2ccc(O)cc2NC(=O)c2ccc(N(C)C)cc2)cc1 |
| 440000 l M-1 | 0 l M-1 | CCCOc1ccc(C(=O)Nc2ccccc2NC(=O)c2ccc(OC)cc2)cc1 |
| 1.3e+07 l M-1 | 130000 l M-1 | COc1ccc(C(=O)Nc2cc(NS(C)(=O)=O)ccc2NC(=O)c2ccc(C(C)(C)C)cc2)cc1 |
| 80000 l M-1 | 0 l M-1 | CCCCOc1ccc(C(=O)Nc2ccccc2NC(=O)c2ccc(OC)cc2)cc1 |
